The values below come from ChEMBL document CHEMBL4673212, “Investigation of synergistic antimicrobial effects of the drug combinations of meropenem and 1,2-benzisoselenazol-3(2H)-one derivatives on carbapenem-resistant Enterobacteriaceae producing NDM-1” (Eur J Med Chem, 2018).

In one data set the test system is HeLa. In words: Cytotoxicity against human HeLa cells assessed as increase in cell viability at 0.13 to 2 mg/ml measured after 48 hrs by MTT assay relative to control. The format is cell-based. To be noted: dose 0.13-2 mg/ml. An outline of the steps:
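MTT assay. HeLa or L929 cells were seeded at 1×10^4/well in DMEM with 10% FBS and grown 12 h at 37 °C. They were exposed to 0.13–2 mg/mL compound (DMSO stock) for 48 h, then given 0.5 mg/mL MTT for 3 h at 37 °C. Formazan was dissolved in DMSO and read at 490 nm. Survival % was blank-corrected against the 0.5% DMSO medium control.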

Data set [1] addresses Metallo-beta-lactamase type 2 (Klebsiella pneumoniae) (UniProt C7C422). Nature of the data set: Binding affinity to denatured N-terminal His6-tagged Klebsiella pneumoniae NDM-1 expressed in Escherichia coli BL21 assessed as formation of compound-intact protein complex by measuring molecular weight measured after 20 mins by ESI-MS analysis. An outline of the steps: (§1)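 NDM-1 (20 µM) incubated 20 min with equimolar compound in 20 mM ammonium acetate. Native sample infused by nano-ESI with spray held ~20 min at 150 V. For the denatured sample, an equal volume of acetonitrile with 0.5% formic acid was added before syringe-pump loading at 5 µL/min. Complex formation was read from mass.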

Data set [2] shares this target. In words: Binding affinity to wild type N-terminal His6-tagged Klebsiella pneumoniae NDM-1 expressed in Escherichia coli BL21 assessed as formation of compound-intact protein complex by measuring molecular weight measured after 20 mins by ESI-MS analysis. An outline of the steps: as §1
The next data set deals with Enterobacter cloacae. In words: Potentiation of meropenem-induced antibacterial activity against NDM-1 producing Enterobacter cloacae isolate 10 infected in Galleria mellonella assessed as increase in larvae survival at 10 mg/kg pretreated for 1hr with compound followed by bacterial infection and measured after 48 hrs (reference value: 20 %). The format is functional. To be noted: time 49 hrs.

Data set [3] can be described thus: Toxicity in Galleria mellonella wax moth larve assessed as mortality at 10 mg/kg relative to control. The format is organism-based. To be noted: in vivo, read-out: Activity.

Chain of Metallo-beta-lactamase type 2 (Klebsiella pneumoniae) (C7C422 whole entry, the tested form may be a part): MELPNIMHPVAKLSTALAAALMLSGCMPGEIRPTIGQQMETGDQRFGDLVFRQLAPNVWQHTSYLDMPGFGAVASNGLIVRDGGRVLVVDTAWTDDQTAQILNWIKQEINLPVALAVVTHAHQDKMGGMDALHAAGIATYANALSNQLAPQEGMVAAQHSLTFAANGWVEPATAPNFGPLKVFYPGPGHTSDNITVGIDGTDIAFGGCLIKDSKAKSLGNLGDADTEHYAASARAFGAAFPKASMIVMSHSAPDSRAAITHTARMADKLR

With `CC(C)(C)OC(=O)NCCn1[se]c2ccccc2c1=O`, the Activity in the data set on HeLa amounted to 70%; in data set [1], 26200 Da; in data set [2] it was 26300 Da; in the data set on Enterobacter cloacae it was 60%. Also, in data set [3], the mortality was 100%.
